High-throughput results (PubChem BioAssay)
NS3 helicase inh = HCV NS3 helicase inhibition; inhibition, % at 10.9 µM; AID 1800; actives 0.56% (n = 290,000); NS3 helicase DNA unwinding, Cy5 molecular beacon fluorescence;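 active means inhibition above the mean of all tested compounds plus 3 SD, set per campaign, cut at about 35% in these data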;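 further: 0% = DMSO wells and 100% = thioflavine S control wells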
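Assay system – hepatitis C virus NS3 helicase domain fragment enzyme · Buffer or medium – MOPS pH 6.5, MgCl2, DTT, Tween20, BSA · Reagent – Cy5/quencher beacon DNA duplex and ATP to start · Compound – single 10.9 µM dose · Timing – 1 h at 25 °C · Technique – Cy5 beacon fluorescence read at start and 1 h · Measure – % inhibition of unwinding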
GPR7 antag = blocks human GPR7 receptor signaling | P48145 | GPR7-expressing cells, fluorescence antagonist assay | inhibition, % at 4.4 µM | actives 1.1% (n = 290,000); in the data active means inhibition above about 16%, passing the limit was not always enough;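 further: cells stimulated with the agonist NPW; 0% = agonist with vehicle and 100% = vehicle without agonist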
Target sequence (P48145 whole entry, looked up): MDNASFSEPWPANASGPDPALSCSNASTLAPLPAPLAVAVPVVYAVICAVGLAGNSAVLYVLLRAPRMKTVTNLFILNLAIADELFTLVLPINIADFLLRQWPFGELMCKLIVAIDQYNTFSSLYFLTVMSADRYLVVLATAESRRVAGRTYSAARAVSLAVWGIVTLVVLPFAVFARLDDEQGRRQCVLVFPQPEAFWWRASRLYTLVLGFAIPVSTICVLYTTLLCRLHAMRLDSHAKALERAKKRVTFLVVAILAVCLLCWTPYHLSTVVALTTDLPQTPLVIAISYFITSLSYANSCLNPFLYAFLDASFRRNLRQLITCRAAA
GRK2 inh = inhibitors of human GRK2 displacing RNA aptamer; AID 488847; actives 0.59% (n = 330,000); bead flow cytometry, FAM-aptamer displacement from GRK2; P25098; inhibition of aptamer binding, % at 10 µM;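 active means inhibition of aptamer binding above 40%, roughly 3 SD of noise, on plates passing a quality check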;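 further: median bead fluorescence of bound FAM aptamer so fluorescent compounds give negative values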
HCV core dimer = blocks dimerization of HCV core protein. TR-FRET GST/Flag-core106 dimerization, 1536-well. actives 0.33% (n = 300,000). AID 1899. inhibition, % at 5 µM;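 active means inhibition above the mean of all tested compounds plus 3 SD, set per screening campaign, cut at about 45% in these data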
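Material: GST/Flag-tagged HCV core106 proteins. Incubation: 4 h, 22.5 °C incubation. Read-out basis: inhibition (%) from 671 over 617 nm ratio. Measured by: TR-FRET, excitation 340 nm, emission 617 and 671 nm.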
FID counter = fluorescent intercalator displacement, NS3 helicase counter-screen; DNA fluorescent intercalator displacement, fluorescence; inhibition, % at 7.9 µM; actives 0.17% (n = 290,000); AID 1845; in the data active means inhibition above about 37%;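 further: 0% = vehicle and 100% = reference compound; higher means more ethidium bromide displaced from hairpin DNA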
DAGLB inhibitor = blocks human DAGLB lipase activity | HEK293T DAGLB membrane lysate, EnzChek fluorogenic substrate | inhibition, % at 5.17 µM | actives 0.059% (n = 340,000) | AID 504411; in the data active means inhibition above about 34%;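 further: 0% = enzyme with vehicle and 100% = wells lacking enzyme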
GPR7 antag cf = human GPR7 antagonism, confirmation assay; shares compounds with GPR7 antag; GPR7-expressing cells, calcium fluorescence antagonist mode; inhibition, % at 4.4 µM; actives 52% (n = 2,400); in the data active means inhibition above about 24%;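 further: stimulated with the GPR7 agonist NPW; 0% = agonist plus vehicle and 100% = vehicle alone without agonist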
MCHR1 antagonist = MCHR1 (human) antagonism in GPR7 counter-screen; shares compounds with GPR7 antag; MCHR1-expressing cells, fluorescence antagonist assay; inhibition, % at 4.4 µM; actives 62% (n = 2,400); AID 2148; in the data active means inhibition above about 22%;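 further: 0% = vehicle with agonist and 100% = vehicle without agonist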
Starred values were filed as active, the others as inactive; . = not tested or not shown. Only some compounds are listed: those with a hit (about 2.2% of all), similar ones and a draw of the others.

SMILES | NS3 helicase inh | GPR7 antag | GRK2 inh | HCV core dimer | FID counter | DAGLB inhibitor | GPR7 antag cf | MCHR1 antagonist
O=C(O)CCC(=O)N1CCN(c2ncccc2C(F)(F)F)CC1 | 0 | -9 | 0 | -1 | 0 | -1 | . | .
COc1ccc(S(=O)(=O)N2CCCCCC2)cc1C(=O)N(C)CC(=O)Nc1cc(C)ccc1C | 4 | 30* | 1 | . | -44 | -2 | 19 | 20
O=C(O)c1cc(N=Nc2c(O)ccc3ccccc23)cc(C(=O)O)c1 | 8 | 2 | . | . | 1 | 3 | . | .
CC(NCCC(c1ccccc1)c1ccccc1)c1ccccc1 (centres undefined) | -76 | 28* | 2 | 1 | 20 | 2 | 51* | 55*
O=C(CSc1nc(-c2ccccc2)cs1)Nc1nccs1 | 0 | 27* | 1 | 4 | 0 | 3 | 3 | 16
Cc1ccc(NC(=O)CCCn2nc(C)c3c(C)n(-c4ccccc4)nc3c2=O)c(Cl)c1 | 4 | -6 | 0 | -1 | -9 | -2 | . | .
CCOC(=O)C1(C)C(=O)CC2c3nc4ccccc4cc3CN2C1=O (centres undefined) | . | . | . | . | . | -7 | . | .
C#CCOCCOCCOCCNc1nc(N2CCN(C(=O)[C@H]([C@@H](C)CC)n3cc([C@@H](N)Cc4ccc(O)cc4)nn3)CC2)nc(N2CCN(C(=O)[C@H](Cc3ccc(O)cc3)n3cc([C@@H](N)CC(C)C)nn3)CC2)n1 | -58 | -14 | 0 | 1 | 36 | 3 | . | .
COc1cccc(C2=NOC(C(=O)Nc3ccc(OC)c(OC)c3)C2)c1 (centres undefined) | -2 | -13 | 3 | -2 | -14 | -2 | . | .
CCOc1cc(CNCCO)cc(Br)c1OCc1ccc(Cl)cc1Cl | -89 | 42* | 8 | -14 | 24 | -3 | 68* | 77*
CC1CCc2cc(F)ccc2N1C(=O)c1cccnc1 (centres undefined) | 1 | 26* | 2 | -6 | -15 | 1 | -5 | 1
Cc1ccc(NC(=S)NCc2ccc(Cl)cc2)c(C)c1 | 11 | 31* | 0 | 7 | -21 | -5 | 24* | 10
Cc1nn(CC(=O)NCCCc2ccccc2)c(C)c1[N+](=O)[O-] | -16 | -2 | 1 | -3 | -1 | -4 | . | .
COc1ccccc1N1CN(CCc2ccccc2)CNC1=S | 6 | 30* | 0 | 0 | -14 | 0 | 5 | -2
O=C(c1ccc(NS(=O)(=O)c2cccs2)cc1)N1CCCCC1 | 10 | 21* | 1 | -2 | -21 | 1 | -15 | 3
CCCCN1C(=O)C(NC(C)=O)c2ccccc21 (centres undefined) | 2 | 26* | 2 | -4 | -9 | 1 | -15 | 20
Cc1c(Cc2c(Cl)cccc2Cl)c(=O)ccn1C(C)c1ccccc1 (centres undefined) | -2 | 35* | . | . | -30 | 2 | 27* | 25*
COc1ccc2c(c1)sc(N)[n+]2Cc1cc(C)cc2cccnc12 | -43 | 38* | 0 | 4 | 10 | 3 | 41* | 57*
COc1cc(/C=N/n2nnnc2N)cc(Cl)c1OC | . | . | 0 | -7 | . | -3 | . | .
CCCCCCCCCCOC(=O)Cn1c(COc2ccccc2)[n+](C)c2ccccc21 | -81 | 71* | 0 | -14 | 27 | 7 | 77* | 94*
Oc1ccc(-c2csc(Nc3ccccn3)n2)cc1O | -4 | 17 | 5 | -15 | -1 | 6 | . | .
COc1ccc(/C=N/N2CCN(c3ccccc3OC)CC2)cc1OC | 4 | -3 | 0 | -4 | -17 | -1 | . | .
COC(=O)C(C(=O)OC)c1ccc(-n2cccc2)cc1 | 5 | 35* | 2 | -1 | -9 | -3 | 12 | 9
Cc1sc(NC(=O)c2ccco2)c(CN2CCN(c3ccccn3)CC2)c1C | -10 | 32* | 0 | 7 | -4 | -6 | 13 | 49*
CCNC(=O)NC(=O)C(C)OC(=O)C1CCN(S(=O)(=O)c2ccccc2C(=O)OC)CC1 (centres undefined) | 5 | -9 | 0 | -1 | -37 | 0 | . | .
SMILES | NS3 helicase inh | GPR7 antag | GRK2 inh | HCV core dimer | FID counter | DAGLB inhibitor | GPR7 antag cf | MCHR1 antagonist
CCOC(=O)c1c(NC(=O)COc2cccc3c2CCN(CC)C3=O)sc2c1CCC2 | 2 | 0 | 0 | 0 | -4 | 0 | . | .
Cc1cc(C(=O)N2CCC(Cc3ccccc3)CC2)ccc1[N+](=O)[O-] | -6 | . | 1 | 17 | -29 | -11 | . | 21
N#Cc1nc(COc2ccccc2)oc1NCCN1CCOCC1 | 4 | 4 | 0 | -2 | -5 | 1 | . | .
CN(C)CCNS(=O)(=O)c1ccc(N2CCN(c3ccc(F)cc3)CC2)c([N+](=O)[O-])c1 | -79 | 23* | 0 | -12 | 38* | 10 | 36* | 32*
COc1ccc(Nc2nnc(-c3ccc(C(N)=O)cc3)c3ccccc23)cc1 | -22 | 34* | 0 | 0 | -16 | 0 | 5 | 15
S=C(NCc1ccc(Cl)cc1)NC1CCN(Cc2ccccc2)CC1 | -52 | 25* | 0 | -3 | 29 | -2 | 40* | 64*
CCC(=O)N1CCc2cc(Br)cc(S(=O)(=O)N(C)c3ccc(OC)cc3)c21 | -14 | 38* | 14 | 11 | -33 | 0 | 24 | 54*
CC(C)Cn1c(SCC(N)=O)nnc1-c1cccc(S(=O)(=O)N2CCOCC2)c1 | . | . | 5 | . | . | -1 | . | .
N=C1/C(=C/c2ccc(OCc3ccccc3)cc2)C(=O)N=C2SC(CC(=O)N3CCOCC3)=NN12 | 25 | 27 | 7 | 7 | -21 | 4 | . | .
CCOc1cc(/C=C2\C(=N)N3N=C(S(C)(=O)=O)SC3=NC2=O)ccc1OCCOc1cccc(OC)c1 | -6 | 29 | 0 | 15 | 0 | -1 | . | .
COc1ccc(NC(=O)/C(Cl)=C(/Cl)S(=O)Cc2ccc(Cl)cc2)cn1 (centres undefined) | -12 | 30* | . | . | -16 | 15 | 80* | 93*
CCOc1ccccc1NC(=O)C(NCC1(N2CCCCC2)CCCCC1)c1ccccc1 (centres undefined) | -18 | 28* | 0 | 1 | 18 | -3 | 25* | 14
COc1ccc(OC)c(S(=O)(=O)N2CCC(C(=O)NC3CCCC3)CC2)c1 | -4 | -8 | 0 | 6 | -17 | 1 | . | .
COc1cc(NC(=O)CN2CCN(c3ccccc3F)CC2)c(C)cc1[N+](=O)[O-] | -7 | 22* | 3 | -2 | -6 | 0 | -13 | -6
